The record followed here is publication PMC4650901 (Scientific Reports, 2014).

Assay [1] relates to HepG2 cells. Kind of assay: Annexin V-FITC/PI double staining, HepG2. The settings on record: HepG2, 24 h, single drug 2-DG (Fig. 5b: 40 mM). The format is cell-based, human. An outline of the steps:
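HepG2 cells exposed 24 h to test compound, 2-DG, or both. 3 × 10^5 cells harvested, PBS-washed twice, stained with Annexin V-FITC and PI for 15 min in the dark, then analysed by flow cytometry. Quadrants: Annexin V−/PI− healthy, V+/PI− early apoptotic, V+/PI+ late apoptotic/necrotic, V−/PI+ necrotic. Three experiments.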

Another assay has as its system caspase-8. Kind of assay: Caspase-8 activity assay in HepG2 lysates. Type of assay: cell-based, human. Conditions: HepG2, 24 h; 2-DG 10, 20 mM; UA-4 2, 4 μM; 10 + 2, 20 + 4. The method, boiled down: (§1)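 Lysates were prepared from HepG2 cells treated 24 h with 2-DG (0, 10, 20 mM), test compound (0, 2, 4 μM) or combinations (10 + 2, 20 + 4). Lysates were incubated 4 h at 37°C with pNA substrate: Ac-DEVD-pNA (caspase-3), Ac-IETD-pNA (caspase-8) or Ac-LEHD-pNA (caspase-9). Absorbance at 405 nm, normalised to protein concentration.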

A further assay concerns caspase-9. Nature of the assay: Caspase-9 activity assay in HepG2 lysates. Type of assay: cell-based, human. The settings on record: HepG2, 24 h; 2-DG 10, 20 mM; UA-4 2, 4 μM; 10 + 2, 20 + 4. An outline of the steps: as §1
In assay [2] the test system is HepG2 cells. Kind of assay: MTT assay for cell viability/proliferation, HepG2. The settings on record: Homo sapiens, HepG2, 24 h; for IC80: read-out: IC80 of glycolysis inhibitors; for IC50: read-out: IC50 HepG2. Type of assay: cell-based.
Assay [3] concerns HepG2 cells. Kind of assay: Intracellular ATP, luciferase-luciferin assay. The settings on record: HepG2, 24 h of treatment (method: 12-h incubation). The format is cell-based, human. The method, boiled down: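 HepG2 cells seeded at 3 × 10^5/well and grown 24 h. Then incubated 12 h with 2-DG (0, 10, 20, 40 mM), test compound (0, 2, 4, 6 μM) or combinations (10 + 2, 20 + 4, 40 + 6). Cells PBS-washed, lysed on ice, and ATP read by luciferase–luciferin luminescence. Values normalised to protein and expressed as % of control mean.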

For assay [4], the system named is HepG2 cells. Kind of assay: Cell cycle analysis by flow cytometry. The format is cell-based, human. The settings on record: HepG2, 24 h. An outline of the steps:
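Treatments: A-375 cells with test compound at 0, 1, 3, 5 μM; HepG2 cells untreated, 2-DG 20 mM, test compound 4 μM, or 20 mM + 4 μM; all 24 h. 1 × 10^6 cells washed twice in PBS and fixed overnight in 70% ice-cold ethanol. Stained 30 min at 4°C in the dark with 1% Triton X-100, 0.01% RNase, 0.05% PI. Flow cytometry, three experiments.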

The test system of a further assay is caspase-3. Kind of assay: Caspase-3 activity assay in HepG2 lysates. The format is cell-based, human. The settings on record: HepG2, 24 h; 2-DG 10, 20 mM; UA-4 2, 4 μM; 10 + 2, 20 + 4. The method, boiled down: as §1
A further assay deals with hexokinase (HK). Kind of assay: Hexokinase activity assay in HepG2 cells. The format is cell-based, human. Conditions: HepG2, 24 h.
Assay [5] concerns HepG2 cells. Kind of assay: Lactate production assay. Conditions: HepG2, 24 h; UA-4 2, 4 and 6 μM. Type of assay: cell-based, human. The method, boiled down:
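HepG2 cells (3 × 10^5/well) treated 24 h with 2-DG (0, 10, 20, 40 mM), test compound (0, 2, 4, 6 μM) or combinations (10 + 2, 20 + 4, 40 + 6). Lactate in culture supernatant measured by kit at OD 530 nm and normalised to cell number. Medium background subtracted; means ± SD of triplicate wells.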

For the next assay, the system named is HELF cells. Kind of assay: MTT assay, normal counterpart cell line HELF. Type of assay: cell-based. Conditions: Homo sapiens, 24 h, read-out: IC50 HELF. The method, boiled down: (§2)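 Cells grown in RPMI 1640 with 10% heat-inactivated FBS and penicillin/streptomycin at 37°C, 5% CO2. Plated at 1 × 10^4/well overnight, then treated 24 h with graded test compound (DMSO stock diluted in medium, 0.1% DMSO final; vehicle control 0.1% DMSO). MTT added 4 h in phenol-red-free, serum-free medium; formazan dissolved in DMSO; A492. IC50 = concentration giving 50% growth inhibition; ≥3 repeats.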

The next assay concerns HeLa cells. Kind of assay: MTT assay for cell viability/proliferation, HeLa. The format is cell-based. The settings on record: Homo sapiens, 24 h, read-out: IC50 HeLa. The method, boiled down: as §2
The next assay has as its system AGS cells. Nature of the assay: MTT assay for cell viability/proliferation, AGS. The format is cell-based. The settings on record: Homo sapiens, 24 h, read-out: IC50 AGS. An outline of the steps:
as §2

Another assay has as its system A-375 cells. Nature of the assay: MTT assay for cell viability/proliferation, A-375. Type of assay: cell-based. Conditions: Homo sapiens, A-375, 24 h, read-out: IC50 A-375. The method, boiled down: as §2
The test system of assay [6] is four cancer cell lines (HepG2, AGS, A-375, HeLa). Kind of assay: MTT assay, range over four cancer cell lines. Type of assay: cell-based. The settings on record: Homo sapiens, read-out: IC50 to suppress cell proliferation. An outline of the steps:
as §2

Consider `O=CC[C@@H](O)[C@H](O)[C@H](O)CO` [Compound 2-DG, 2-Deoxy-D-glucose], for which, in the assay with HepG2 cells [1], the apoptosis worked out at 13.7%. Besides, the “activity of caspase-8” value with caspase-8 is listed as “dose-dependently increased”. In the assay with caspase-9, the “activity of caspase-9” value is given as “dose-dependently increased”. For the same compound, the IC80 in the assay on HepG2 cells [2] came out at 50000 µM. Also, the “intracellular ATP concentration (in words)” value in the assay on HepG2 cells [3] is “slightly decreased”. The “cell cycle arrest (in words)” value in the assay with HepG2 cells [4] is “cell cycle arrest in G2/M”. Besides, in the assay with caspase-3, the “activity of caspase-3” value was “dose-dependently increased”. In the assay with hexokinase (HK), the “total hexokinase (HK) activity (in words)” value is given as “reduce the activity of hexokinase”. Besides, the “lactate production (in words)” value with HepG2 cells [5] is listed as “decreased lactate production”.
With `N[C@@H](CS)C(=O)O` [L-Cys, L-cysteine], in the assay with HepG2 cells [2], the IC80 turned out to be 15000 µM.
The same measure, in the same setting: with `c1ccc([C@H]2CN3CCSC3=N2)cc1` [LM, levamisole] the figure was 2500 µM.
With `CC(=O)O[C@H]1C(=O)[C@@]2(C)[C@H]([C@H](OC(=O)c3ccccc3)[C@]3(O)C[C@H](OC(=O)[C@H](O)[C@@H](NC(=O)c4ccccc4)c4ccccc4)C(C)=C1C3(C)C)[C@]1(OC(C)=O)CO[C@@H]1C[C@@H]2O` [Paclitaxel], the IC50 in the assay on HELF cells worked out at 7.17 ± 0.08 µM; in the assay with HeLa cells it was 6.62 ± 0.21 µM; in the assay with HepG2 cells [2], 10.32 ± 0.02 µM; in the assay on AGS cells, 9.24 ± 0.13 µM; in the assay with A-375 cells it was 8.56 ± 0.07 µM.
`C[C@H]1[C@H](C)CC[C@]2(C(=O)O)CC[C@]3(C)C(=CC[C@@H]4[C@@]5(C)CC[C@H](O)C(C)(C)[C@@H]5CC[C@]43C)[C@H]12` [UA, 3β-hydroxy-urs-12-en-28-oic acid]: the IC50 in the assay on HELF cells is 21.3 ± 1.76 µM; in the assay on HeLa cells, 33.1 ± 0.63 µM; with HepG2 cells [2], 68.8 ± 3.71 µM; in the assay with AGS cells, 43.2 ± 2.13 µM; in the assay with A-375 cells it was 57.6 ± 3.21 µM; in assay [6], 33.1 to 68.8 µM.
